This is an account of results in ChEMBL document CHEMBL1127367, “Antiproliferative properties of polyamine analogues: a structure-activity study” (J Med Chem, 1994).

Assay [1] has as its system L1210. The assay is described as follows: Compound was evaluated for its impact on putrescine (Put) levels after 48 hr at concentration 10 uM. Format: functional, Mus musculus. Put shortly:
(§1)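 L1210 suspension cultures were grown in RPMI-1640 with 10% NuSerum, 2% HEPES-MOPS and 1 mM aminoguanidine (37 °C, 5% CO2). Log-phase cells were treated for 48 h, then washed twice in cold RPMI-1640 and pelleted. Pellets were extracted with 0.6 N perchloric acid, and supernatants were held at −20 °C until HPLC. Polyamine levels are given as % of untreated controls.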

Assay [2] has as its target T1, Ornithine decarboxylase (Mus musculus) (UniProt P00860).
T1 sequence (whole entry): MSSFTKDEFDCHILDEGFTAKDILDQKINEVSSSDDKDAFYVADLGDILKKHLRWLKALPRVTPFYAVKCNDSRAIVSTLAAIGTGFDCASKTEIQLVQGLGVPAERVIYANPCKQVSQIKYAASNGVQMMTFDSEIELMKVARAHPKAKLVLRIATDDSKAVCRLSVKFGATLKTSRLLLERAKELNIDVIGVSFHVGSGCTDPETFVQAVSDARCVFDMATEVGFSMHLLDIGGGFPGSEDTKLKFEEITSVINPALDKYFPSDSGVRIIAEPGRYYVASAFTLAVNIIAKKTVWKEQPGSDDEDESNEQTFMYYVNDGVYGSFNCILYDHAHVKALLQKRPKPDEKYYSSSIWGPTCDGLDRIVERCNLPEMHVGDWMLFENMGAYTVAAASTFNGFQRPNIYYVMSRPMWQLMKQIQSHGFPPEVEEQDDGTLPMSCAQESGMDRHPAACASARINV
The assay is described as follows: Inhibition of ornithine decarboxylase (ODC) activity. Details: concentration or dose not given beside the values. The class given is functional.

For assay [3], the system named is L1210. Put plainly: Compound level in L1210 cells after 48 hours of incubation at initial concentration of 10 uM is expressed as nmol/10e6 cells. Format: functional, Mus musculus. Put shortly:
(§2)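 Murine L1210 leukemia cells were kept in logarithmic growth as a suspension in RPMI-1640 with 10% NuSerum, 2% HEPES-MOPS buffer and 1 mM aminoguanidine, at 37 °C under 5% CO2. Log-phase cells were exposed to the analogue for 48 h. Intracellular analogue content is reported per 10^6 cells.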

The subject of assay [4] is L1210. The assay is described as follows: In vitro inhibition of L1210 growth after 48 hours. Conditions: Mus musculus, L1210, 48 h. Format: functional, cell-based. The procedure, abridged: (§3)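 Log-phase L1210 cultures (0.5–1.0 × 10^5 cells/mL) treated with analogue diluted in sterile water and filter-sterilized. After 48 h, cells were reseeded and grown a further 48 h for the 96 h point. Cells counted by Coulter counter. % growth = (treated − inoculum)/(untreated − inoculum) × 100.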

For assay [5], the target named is Spermidine/spermine N(1)-acetyltransferase (SAT) (Mus musculus) (UniProt Q6P8J2+P48026). The assay is described as follows: […] spermidine/spermine N1-Acetyltransferase (SSAT) activity. Format: functional. On the set-up: concentration or dose not given beside the values.
Sequence of Spermidine/spermine N(1)-acetyltransferase (SAT) (Mus musculus) (P48026 whole entry, looked up): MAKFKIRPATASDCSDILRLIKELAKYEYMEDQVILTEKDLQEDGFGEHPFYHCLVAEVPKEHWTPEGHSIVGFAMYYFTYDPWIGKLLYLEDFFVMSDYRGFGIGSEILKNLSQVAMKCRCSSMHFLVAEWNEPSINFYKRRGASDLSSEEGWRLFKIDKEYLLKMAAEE
Sequence of Spermidine/spermine N(1)-acetyltransferase (SAT) (Mus musculus) (Q6P8J2 whole entry, looked up): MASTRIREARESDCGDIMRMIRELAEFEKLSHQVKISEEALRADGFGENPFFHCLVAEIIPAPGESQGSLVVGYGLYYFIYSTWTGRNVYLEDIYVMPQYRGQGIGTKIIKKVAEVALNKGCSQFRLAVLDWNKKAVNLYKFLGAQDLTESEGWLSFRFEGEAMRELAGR
For assay [6], the system named is L1210. Put plainly: Inhibition of radiolabeled spermidine uptake into L1210 cells in vitro. The class given is functional, cell-based, Mus musculus.
The test system of assay [7] is L1210. The assay is described as follows: Compound was evaluated for its impact on spermidine levels after 48 hr at concentration 10 uM. The class given is functional, Mus musculus. The procedure, abridged: as §1
Assay [8] addresses T2, S-adenosylmethionine decarboxylase proenzyme 1 (Mus musculus) (UniProt P0DMN7).
T2 sequence (whole entry): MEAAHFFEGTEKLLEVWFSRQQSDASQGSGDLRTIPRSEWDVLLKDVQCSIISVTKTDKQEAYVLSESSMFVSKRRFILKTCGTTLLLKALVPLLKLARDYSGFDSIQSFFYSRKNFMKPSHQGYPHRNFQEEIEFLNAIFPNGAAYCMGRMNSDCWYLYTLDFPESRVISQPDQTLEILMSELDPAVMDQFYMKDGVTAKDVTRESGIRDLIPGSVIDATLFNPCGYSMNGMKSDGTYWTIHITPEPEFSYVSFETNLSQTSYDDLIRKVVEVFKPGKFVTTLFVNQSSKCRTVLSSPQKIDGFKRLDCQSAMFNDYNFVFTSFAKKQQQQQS
Put plainly: Inhibition of S-Adenosyl-methionine decarboxylase (AdoMetDC) activity. Format: functional. On the set-up: concentration or dose not given beside the values.

For assay [9], the system named is L1210. Put plainly: In vitro inhibition of L1210 growth after 96 hours. Format: functional, cell-based. Conditions: Mus musculus, L1210, 96 h. Put shortly:
as §3

For assay [10], the system named is L1210. The assay is described as follows: Compound was evaluated for its impact on spermine levels after 48 hr at concentration 10 uM. Format: functional, Mus musculus. Put shortly:
(§4)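 Murine L1210 leukemia cells in log-phase suspension (RPMI-1640, 10% NuSerum, 2% HEPES-MOPS, 1 mM aminoguanidine, 37 °C, 5% CO2) exposed to analogue for 48 h. Cells washed twice in cold RPMI-1640, extracted with 0.6 N perchloric acid, and polyamines quantified by HPLC. Spermine is reported as % of untreated control.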

In assay [11] the test system is L1210. Put plainly: (§5) Compound was evaluated for its impact on spermine levels uM. Format: functional, Mus musculus.
The subject of assay [12] is L1210. The assay is described as §5. Format: functional, Mus musculus. The source holds these as a separate data set.
Assay [13] concerns L1210. Put plainly: Compound level in L1210 cells after 48 hours of incubation at initial concentration of 1.5 uM is expressed as nmol/10e6 cells. The class given is functional, Mus musculus. Put shortly:
as §2

In assay [14] the test system is L1210. The assay is described as follows: Compound was evaluated for its impact on putrescine (Put) levels after 48 hr at concentration 0.3 uM. The class given is functional, Mus musculus. Put shortly: as §1
Assay [15] has as its system L1210. Put plainly: Compound was evaluated for its impact on putrescine (Put) levels after 48 hr at concentration 1.5 uM. Format: functional, Mus musculus. Put shortly:
as §1

Assay [16] relates to L1210. The assay is described as follows: Compound was evaluated for its impact on spermidine levels after 48 hr at concentration 0.3 uM. Format: functional, Mus musculus. The procedure, abridged: as §1
For assay [17], the system named is L1210. Put plainly: Compound was evaluated for its impact on spermidine levels after 48 hr at concentration 1.5 uM. The class given is functional, Mus musculus. Put shortly: as §1
The test system of assay [18] is S-adenosylmethionine decarboxylase (Mus musculus). Put plainly: Effect of compound on S-Adenosyl-methionine decarboxylase (AdoMetDC) activity expressed as percent of untreated control for (AdoMetDC) (1 uM at 6 hr).
The test system of assay [19] is L1210. The assay is described as follows: Compound level in L1210 cells after 48 hours of incubation at initial concentration of 0.3 uM is expressed as nmol/10e6 cells. The class given is functional, Mus musculus. Put shortly: as §2
In assay [20] the test system is L1210. Put plainly: Compound was evaluated for its impact on putrescine (Put) levels after 48 hr at concentration 3 uM. Format: functional, Mus musculus. The procedure, abridged:
as §1

Assay [21] deals with L1210. The assay is described as follows: Compound level in L1210 cells after 48 hours of incubation at initial concentration of 15 uM is expressed as nmol/10e6 cells. Format: functional, Mus musculus. The procedure, abridged: as §2
Assay [22] deals with L1210. The assay is described as follows: Compound was evaluated for its impact on spermine levels after 48 hr at concentration 3 uM. Format: functional, Mus musculus. Put shortly:
as §4

Assay [23] deals with L1210. Put plainly: Compound was evaluated for its impact on spermidine levels after 48 hr at concentration 15 uM. The class given is functional, Mus musculus. The procedure, abridged:
as §1

Assay [24] has as its system L1210. Put plainly: Compound was evaluated for its impact on spermidine levels after 48 hr at concentration 3 uM. Format: functional, Mus musculus. The procedure, abridged:
as §1

Assay [25] has as its system L1210. The assay is described as follows: Compound was evaluated for its impact on putrescine (Put) levels after 48 hr at concentration 15 uM. The class given is functional, Mus musculus. The procedure, abridged: as §1
Assay [26] relates to L1210. The assay is described as follows: Compound level in L1210 cells after 48 hours of incubation at initial concentration of 3 uM is expressed as nmol/10e6 cells. Format: functional, Mus musculus. The procedure, abridged:
as §2

Assay [27] relates to L1210. The assay is described as follows: Compound was evaluated for its impact on spermine levels after 48 hr at concentration 15 uM. The class given is functional, Mus musculus. Put shortly:
as §4

Consider `CCNCCCCNCCCCNCCCCNCC` [DIETHYLHOMOSPERMINE], for which the Polyamine in the assay with L1210 [1] was 0%; with L1210 [7], 0%; with L1210 [10] it was 61%. Besides, the Activity in [2] is 7%; in the assay on L1210 [3], 2.94; in assay [5], 140%; in assay [8] it was 41%. Also, the figures for the IC50 with L1210 [4] and with L1210 [9] were 200 nM and 70 nM, respectively. Also, affinity with L1210 [6] was put at a Ki of 1400 nM.
Take `CCNCCCCNCCCCCNCCCCNCC`: the Polyamine was 70% with L1210 [11]; 31% in the assay with L1210 [12]; 44% in the assay with L1210 [14]; 0% in the assay on L1210 [15]; 61% in the assay on L1210 [16]; 5% in the assay on L1210 [17]. Besides, the Activity in assay [2] worked out at 20%; in [5] it was 120%; in the assay on L1210 [13] it was 0.72; in assay [18], 39%; in the assay with L1210 [19], 0.26. Besides, the IC50 turned out to be 300 nM in the assay on L1210 [4] and 35 nM in the assay with L1210 [9]. This compound came in with a Ki in the assay with L1210 [6] of 6000 nM.
`CCCNCCCNCCCCNCCCNCCC`: the Polyamine stood at 0% in the assay on L1210 [20]; 64% in the assay with L1210 [22]; 9% with L1210 [23]; 18% in the assay on L1210 [24]; 0% with L1210 [25]; 43% in the assay with L1210 [27]. For the same compound, the Activity in assay [2] was determined as 52%; in the assay with L1210 [21] it was 1.09; in [5], 500%; in the assay on L1210 [26], 1.12; in [8], 72%. This compound also showed an inhibition constant (Ki) with L1210 [6] of 2300 nM.

By IC50 is commonly meant the midpoint of a concentration-inhibition curve. What is called Ki is a measure of affinity in units of concentration, obtained from inhibition or displacement.
